ChEMBL document CHEMBL3588843, “Synthesis of C-5″ and C-6″-modified α-GalCer analogues as iNKT-cell agonists” (Bioorg Med Chem, 2015)
The source made the active and inactive calls. The rule behind the calls is not given here.

Experiments:
Mus musculus [1] = experiment: In vivo activation of iNKT cells in C57BL/6 mouse assessed as stimulation of IFNgamma production in serum at 5 ug, ip after 16 hrs by ELISA relative to alpha-GalCer; type: functional, organism-based
Procedure, shortened: (§1)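 C57BL/6 mice, 5–12 weeks old, in-house bred or purchased. Glycolipid dissolved in PBS with DMSO, given intraperitoneally at 5 μg per mouse. Mice bled 4 h (IL-4) and 16 h (IFN-γ) after injection; cytokines measured in serum. At least 2 separate experiments, 5–8 mice per group per glycolipid.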

Mus musculus [2] = experiment: In vivo activation of iNKT cells in C57BL/6 mouse assessed as stimulation of IL4 production in serum at 5 ug, ip after 4 hrs by ELISA; type: functional, organism-based; procedure, shortened: as §1

SMILES	Activity (Mus musculus [1])	Activity (Mus musculus [2])
CCCCCCCCCCCCCCCCCCCCCCCCCC(=O)N[C@@H](CO[C@H]1O[C@H](C(=O)NCCc2ccccc2)[C@H](O)[C@H](O)[C@H]1O)[C@H](O)[C@H](O)CCCCCCCCCCCCCC	inactive	inactive
CCCCCCCCCCCCCCCCCCCCCCCCCC(=O)N[C@@H](CO[C@H]1O[C@H](C(=O)NCc2ccsc2)[C@H](O)[C@H](O)[C@H]1O)[C@H](O)[C@H](O)CCCCCCCCCCCCCC	Active	inactive
CCCCCCCCCCCCCCCCCCCCCCCCCC(=O)N[C@@H](CO[C@H]1O[C@H](C(=O)NCc2cccc3ccccc23)[C@H](O)[C@H](O)[C@H]1O)[C@H](O)[C@H](O)CCCCCCCCCCCCCC	inactive	inactive
CCCCCCCCCCCCCCCCCCCCCCCCCC(=O)N[C@@H](CO[C@H]1O[C@H](COC(=O)Nc2cccc3ccccc23)[C@H](O)[C@H](O)[C@H]1O)[C@H](O)[C@H](O)CCCCCCCCCCCCCC	Active	Active
CCCCCCCCCCCCCCCCCCCCCCCCCC(=O)N[C@@H](CO[C@H]1O[C@H](COC(=O)Nc2ccncc2)[C@H](O)[C@H](O)[C@H]1O)[C@H](O)[C@H](O)CCCCCCCCCCCCCC	Active	Active
CCCCCCCCCCCCCCCCCCCCCCCCCC(=O)N[C@@H](CO[C@H]1O[C@H](C(=O)Nc2ccc(Cl)c(Cl)c2)[C@H](O)[C@H](O)[C@H]1O)[C@H](O)[C@H](O)CCCCCCCCCCCCCC	inactive	inactive
CCCCCCCCCCCCCCCCCCCCCCCCCC(=O)N[C@@H](CO[C@H]1O[C@H](C(=O)NCc2ccccc2)[C@H](O)[C@H](O)[C@H]1O)[C@H](O)[C@H](O)CCCCCCCCCCCCCC	inactive	inactive
CCCCCCCCCCCCCCCCCCCCCCCCCC(=O)N[C@@H](CO[C@H]1O[C@H](COC(=O)Nc2ccc(Cl)cc2)[C@H](O)[C@H](O)[C@H]1O)[C@H](O)[C@H](O)CCCCCCCCCCCCCC	Active	Active
CCCCCCCCCCCCCCCCCCCCCCCCCC(=O)N[C@@H](CO[C@H]1O[C@H](C(=O)NCc2ccc(Cl)c(Cl)c2)[C@H](O)[C@H](O)[C@H]1O)[C@H](O)[C@H](O)CCCCCCCCCCCCCC	inactive	inactive
CCCCCCCCCCCCCCCCCCCCCCCCCC(=O)N[C@@H](CO[C@H]1O[C@H](C(=O)Nc2ccccc2)[C@H](O)[C@H](O)[C@H]1O)[C@H](O)[C@H](O)CCCCCCCCCCCCCC	Active	inactive
